Assay results as given in ChEMBL document CHEMBL1154716, “Synthesis of some new S-triazine based chalcones and their derivatives as potent antimicrobial agents” (2010).
≈ marks a conversion by molar mass, not a printed value. Calls of active or inactive are those of the source. The rule behind the calls is not given here.

How the values were obtained:
Salmonella typhimurium [1] = assay: Antimicrobial activity against Salmonella Typhimurium at 1 umol/disk after 24 hrs by disk diffusion assay; type: functional, organism-based; details: Salmonella enterica subsp. enterica serovar Typhimurium
Summary of the method: (§1)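 Disc diffusion on 4 mm filter discs. Bacteria are grown overnight in LB at 28 C, then adjusted in saline to 1.0 × 10^5 cfu/ml. The suspension is mixed into top agar over peptone agar plates. Plates are incubated 24 h at 28 C, and growth-inhibition zone diameter is measured. Streptomycin and ampicillin controls are applied from a 1 mg/ml stock. Tests are done in duplicate.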

Listeria monocytogenes [2] = assay: Antimicrobial activity against Listeria monocytogenes at 10 ug/disk after 24 hrs by disk diffusion assay; type: functional; summary of the method: as §1
Listeria monocytogenes [3] = assay: Antimicrobial activity against Listeria monocytogenes at 1 umol/disk after 24 hrs by disk diffusion assay; type: functional; summary of the method: as §1
Enterobacter cloacae [4] = assay: Antimicrobial activity against Enterobacter cloacae at 1 umol/spot after 18 hrs by TLC-bioautographic method; type: functional
Summary of the method: (§2)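 TLC bioautography. Samples are spotted on silica gel TLC plates, then sprayed with bacteria (1.0 × 10^5 cfu/ml) in tryptic soy broth. Plates are incubated 18 h at 37 C and sprayed with 3% aqueous p-iodonitrotetrazolium violet. After a further 3 h, growth is stopped with 70% EtOH. White zones on a pink background are scored as inhibition-zone diameter with standard errors.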

Staphylococcus aureus [5] = assay: Antimicrobial activity against Staphylococcus aureus at 1 umol/spot after 18 hrs by TLC-bioautographic method; type: functional; summary of the method: as §2
Escherichia coli [6] = assay: Antimicrobial activity against Escherichia coli at 1 umol/spot after 18 hrs by TLC-bioautographic method; type: functional; summary of the method: as §2
Staphylococcus aureus [7] = assay: Antimicrobial activity against Staphylococcus aureus at 10 ug/disk after 24 hrs by disk diffusion assay; type: functional; summary of the method: as §1
Micrococcus flavus [8] = assay: Antimicrobial activity against Micrococcus flavus at 10 ug/disk after 24 hrs by disk diffusion assay; type: functional; details: read-out: IZ; summary of the method: as §1
Bacillus cereus [9] = assay: Antimicrobial activity against Bacillus cereus after 24 hrs by microdilution technique; type: functional
Summary of the method: (§3)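 Broth microdilution in LB medium. Inoculum is 1.0 × 10^4 cfu per well, from a saline-adjusted suspension of 1.0 × 10^5 cfu/ml. Compounds are dissolved in DMSO. Incubated 24 h at 28 C. MIC is the lowest concentration with no visible growth under a binocular microscope. MBC is read by subculture into fresh broth for 72 h, with no growth taken as 99.5% kill. OD is read at 655 nm.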

Escherichia coli [10] = assay: Antimicrobial activity against Escherichia coli after 24 hrs by microdilution technique; type: functional; summary of the method: as §3
Bacillus cereus [11] = assay: Antimicrobial activity against Bacillus cereus at 10 ug/disk after 24 hrs by disk diffusion assay; type: functional; summary of the method: as §1
Enterobacter cloacae [12] = assay: Antimicrobial activity against Enterobacter cloacae after 24 hrs by microdilution technique; type: functional; summary of the method: as §3
Pseudomonas aeruginosa [13] = assay: Antimicrobial activity against Pseudomonas aeruginosa at 1 umol/disk after 24 hrs by disk diffusion assay; type: functional; summary of the method: as §1
Listeria monocytogenes [14] = assay: Antimicrobial activity against Listeria monocytogenes after 24 hrs by microdilution technique; type: functional; summary of the method: as §3
Pseudomonas aeruginosa [15] = assay: Antimicrobial activity against Pseudomonas aeruginosa at 10 ug/disk after 24 hrs by disk diffusion assay; type: functional; summary of the method: as §1
Salmonella typhimurium [16] = assay: Antimicrobial activity against Salmonella Typhimurium at 10 ug/disk after 24 hrs by disk diffusion assay; type: functional, organism-based; details: Salmonella enterica subsp. enterica serovar Typhimurium; summary of the method: as §1
Pseudomonas aeruginosa [17] = assay: Antimicrobial activity against Pseudomonas aeruginosa after 24 hrs by microdilution technique; type: functional; summary of the method: as §3
Pseudomonas aeruginosa [18] = assay: Antimicrobial activity against Pseudomonas aeruginosa at 1 umol/spot after 18 hrs by TLC-bioautographic method; type: functional; summary of the method: as §2
Bacillus cereus [19] = assay: Antimicrobial activity against Bacillus cereus at 1 umol/spot after 18 hrs by TLC-bioautographic method; type: functional; summary of the method: as §2
Escherichia coli [20] = assay: Antimicrobial activity against Escherichia coli at 10 ug/disk after 24 hrs by disk diffusion assay; type: functional; details: read-out: IZ; summary of the method: as §1
Micrococcus flavus [21] = assay: Antimicrobial activity against Micrococcus flavus after 24 hrs by microdilution technique; type: functional; summary of the method: as §3
Listeria monocytogenes [22] = assay: Antimicrobial activity against Listeria monocytogenes at 1 umol/spot after 18 hrs by TLC-bioautographic method; type: functional; summary of the method: as §2
Micrococcus flavus [23] = assay: Antimicrobial activity against Micrococcus flavus at 1 umol/spot after 18 hrs by TLC-bioautographic method; type: functional; summary of the method: as §2
Enterobacter cloacae [24] = assay: Antimicrobial activity against Enterobacter cloacae at 10 ug/disk after 24 hrs by disk diffusion assay; type: functional; summary of the method: as §1
Salmonella typhimurium [25] = assay: Antimicrobial activity against Salmonella Typhimurium after 24 hrs by microdilution technique; type: functional, Salmonella enterica subsp. enterica serovar Typhimurium; details: Salmonella enterica; summary of the method: as §3
Salmonella typhimurium [26] = assay: Antimicrobial activity against Salmonella Typhimurium at 1 umol/spot after 18 hrs by TLC-bioautographic method; type: functional, Salmonella enterica subsp. enterica serovar Typhimurium; summary of the method: as §2
Micrococcus flavus [27] = assay: Antimicrobial activity against Micrococcus flavus at 1 umol/disk after 24 hrs by disk diffusion assay; type: functional; summary of the method: as §1
Escherichia coli [28] = assay: Antimicrobial activity against Escherichia coli at 1 umol/disk after 24 hrs by disk diffusion assay; type: functional; summary of the method: as §1
Staphylococcus aureus [29] = assay: Antimicrobial activity against Staphylococcus aureus after 24 hrs by microdilution technique; type: functional; summary of the method: as §3
Enterobacter cloacae [30] = assay: Antimicrobial activity against Enterobacter cloacae at 1 umol/disk after 24 hrs by disk diffusion assay; type: functional; summary of the method: as §1
Staphylococcus aureus [31] = assay: Antimicrobial activity against Staphylococcus aureus at 1 umol/disk after 24 hrs by disk diffusion assay; type: functional; summary of the method: as §1
Bacillus cereus [32] = assay: Antimicrobial activity against Bacillus cereus at 1 umol/disk after 24 hrs by disk diffusion assay; type: functional; summary of the method: as §1

SMILES	inhibition zone (IZ) (Salmonella typhimurium [1])	inhibition zone (IZ) (Enterobacter cloacae [4]) [millimeter]	inhibition zone (IZ) (Staphylococcus aureus [5])	inhibition zone (IZ) (Escherichia coli [6])	zone of inhibition at 10 µg/disc (Micrococcus flavus [8]) [mm]	MBC (Bacillus cereus [9]) [µM]	MIC (Bacillus cereus [9]) [µM]	MBC (Escherichia coli [10]) [µM]	MIC (Escherichia coli [10]) [µM]	MBC (Enterobacter cloacae [12]) [µM]	MIC (Enterobacter cloacae [12]) [µM]	MBC (Listeria monocytogenes [14]) [µM]	MIC (Listeria monocytogenes [14]) [µM]	inhibition zone (IZ) (Salmonella typhimurium [16])	MBC (Pseudomonas aeruginosa [17]) [µM]	MIC (Pseudomonas aeruginosa [17]) [µM]	inhibition zone (IZ) (Pseudomonas aeruginosa [18])	inhibition zone (IZ) (Bacillus cereus [19])	zone of inhibition at 10 µg/disc (Escherichia coli [20]) [mm]	MBC (Micrococcus flavus [21]) [µM]	other results
CN[C@@H]1[C@H](O[C@H]2[C@H](O[C@H]3[C@H](O)[C@@H](O)[C@H](N=C(N)N)[C@@H](O)[C@@H]3N=C(N)N)O[C@@H](C)[C@]2(O)C=O)O[C@@H](CO)[C@H](O)[C@H]1O [STREPTOMYCIN]	inactive	0.07	0.04 millimeter	0.06 millimeter	20	86 (≈ 50 µg/mL)	43 (≈ 25 µg/mL)	344 (≈ 200 µg/mL)	172 (≈ 100 µg/mL)	344 (≈ 200 µg/mL)	172 (≈ 100 µg/mL)	516 (≈ 300 µg/mL)	258 (≈ 150 µg/mL)	inactive	344 (≈ 200 µg/mL)	172 (≈ 100 µg/mL)	0.08 millimeter	0.08 millimeter	10	172 (≈ 100 µg/mL)	inhibition zone (IZ) (Listeria monocytogenes [2]): inactive; inhibition zone (IZ) (Listeria monocytogenes [3]): inactive; zone of inhibition at 10 µg/disc (Staphylococcus aureus [7]; read-out: IZ): 13 mm; zone of inhibition at 10 µg/disc (Bacillus cereus [11]; read-out: IZ): 18 mm; inhibition zone (IZ) (Pseudomonas aeruginosa [13]): inactive; inhibition zone (IZ) (Pseudomonas aeruginosa [15]): inactive; MIC (Micrococcus flavus [21]): 86 µM (≈ 50 µg/mL); inhibition zone (IZ) (Listeria monocytogenes [22]): 0.08 millimeter; inhibition zone (IZ) (Micrococcus flavus [23]): 0.05 millimeter; zone of inhibition at 10 µg/disc (Enterobacter cloacae [24]; read-out: IZ): 12 mm; MBC (Salmonella typhimurium [25]): 344 µM (≈ 200 µg/mL); MIC (Salmonella typhimurium [25]): 172 µM (≈ 100 µg/mL); inhibition zone (IZ) (Salmonella typhimurium [26]): 0.08 millimeter; inhibition zone (IZ) (Micrococcus flavus [27]): 0.1 millimeter; inhibition zone (IZ) (Escherichia coli [28]): 0.06 millimeter; MBC (Staphylococcus aureus [29]): 344 µM (≈ 200 µg/mL); MIC (Staphylococcus aureus [29]): 172 µM (≈ 100 µg/mL)
O=C(/C=C/c1ccco1)c1ccc(Nc2nc(Nc3ccccc3)nc(Nc3ccccc3)n2)cc1	inactive	0.08	0.08 millimeter	0.08 millimeter	8	422 (≈ 200 µg/mL)	211 (≈ 100 µg/mL)	422 (≈ 200 µg/mL)	211 (≈ 100 µg/mL)	422 (≈ 200 µg/mL)	211 (≈ 100 µg/mL)	844 (≈ 400 µg/mL)	422 (≈ 200 µg/mL)	inactive	422 (≈ 200 µg/mL)	211 (≈ 100 µg/mL)	inactive	0.07 millimeter	8	844 (≈ 400 µg/mL)	inhibition zone (IZ) (Listeria monocytogenes [2]): inactive; inhibition zone (IZ) (Listeria monocytogenes [3]): inactive; inhibition zone (IZ) (Staphylococcus aureus [7]): inactive; inhibition zone (IZ) (Bacillus cereus [11]): inactive; zone of inhibition at 10 µg/disc (Pseudomonas aeruginosa [15]; read-out: IZ): 6 mm; inhibition zone (IZ) (Enterobacter cloacae [30]): inactive; inhibition zone (IZ) (Staphylococcus aureus [31]): inactive; MIC (Micrococcus flavus [21]): 422 µM (≈ 200 µg/mL); inhibition zone (IZ) (Listeria monocytogenes [22]): 0.08 millimeter; inhibition zone (IZ) (Micrococcus flavus [23]): 0.07 millimeter; inhibition zone (IZ) (Enterobacter cloacae [24]): inactive; MBC (Salmonella typhimurium [25]): 422 µM (≈ 200 µg/mL); MIC (Salmonella typhimurium [25]): 211 µM (≈ 100 µg/mL); inhibition zone (IZ) (Bacillus cereus [32]): inactive; inhibition zone (IZ) (Salmonella typhimurium [26]; Salmonella enterica subsp. enterica serovar Typhimurium): inactive; inhibition zone (IZ) (Micrococcus flavus [27]): 0.04 millimeter; inhibition zone (IZ) (Escherichia coli [28]): 0.04 millimeter; MBC (Staphylococcus aureus [29]): 844 µM (≈ 400 µg/mL); MIC (Staphylococcus aureus [29]): 422 µM (≈ 200 µg/mL)
COc1ccccc1-c1cc(-c2ccc(Nc3nc(Nc4ccccc4)nc(Nc4ccccc4)n3)cc2)nc(N)c1C#N	inactive	0.08	inactive	inactive	10	173 (≈ 99.9 µg/mL)	86.5 (≈ 50 µg/mL)	346 (≈ 200 µg/mL)	173 (≈ 99.9 µg/mL)	346 (≈ 200 µg/mL)	173 (≈ 99.9 µg/mL)	692 (≈ 400 µg/mL)	346 (≈ 200 µg/mL)	inactive	692 (≈ 400 µg/mL)	346 (≈ 200 µg/mL)	inactive	inactive	7	173 (≈ 99.9 µg/mL)	zone of inhibition at 10 µg/disc (Listeria monocytogenes [2]; read-out: IZ): 6 mm; inhibition zone (IZ) (Staphylococcus aureus [7]): inactive; inhibition zone (IZ) (Bacillus cereus [11]): inactive; inhibition zone (IZ) (Pseudomonas aeruginosa [13]): inactive; inhibition zone (IZ) (Pseudomonas aeruginosa [15]): inactive; inhibition zone (IZ) (Enterobacter cloacae [30]): inactive; inhibition zone (IZ) (Staphylococcus aureus [31]): inactive; MIC (Micrococcus flavus [21]): 86.5 µM (≈ 50 µg/mL); inhibition zone (IZ) (Listeria monocytogenes [22]): 0.09 millimeter; inhibition zone (IZ) (Micrococcus flavus [23]): 0.06 millimeter; inhibition zone (IZ) (Enterobacter cloacae [24]): inactive; MBC (Salmonella typhimurium [25]): 346 µM (≈ 200 µg/mL); MIC (Salmonella typhimurium [25]): 173 µM (≈ 99.9 µg/mL); inhibition zone (IZ) (Bacillus cereus [32]): inactive; inhibition zone (IZ) (Salmonella typhimurium [26]): 0.07 millimeter; inhibition zone (IZ) (Micrococcus flavus [27]): 0.06 millimeter; inhibition zone (IZ) (Escherichia coli [28]): 0.04 millimeter; MBC (Staphylococcus aureus [29]): 346 µM (≈ 200 µg/mL); MIC (Staphylococcus aureus [29]): 173 µM (≈ 99.9 µg/mL)
